Test results as given in ChEMBL document CHEMBL3758157, “Design, synthesis, and evaluation of potent Wnt signaling inhibitors featuring a fused 3-ring system” (Eur J Med Chem, 2016).
Values after ≈ are worked out from the molar mass of the structure shown. Active and inactive are the calls of the source. The rule behind the calls is not given here.

Tested on: not listed separately
Test: Intrinsic clearance in mouse liver microsomes at 1 uM preincubated for 10 mins followed by NADPH addition measured for 30 to 60 mins by LC-MS/MS analysis
Assay type: ADME
Details: read-out: CLH
Method in brief: (§1)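 Liver microsomes (mouse or human, 0.2 mg/mL) with 1 µM substrate in 100 mM phosphate pH 7.4, preincubated 10 min, then started with 1 mM NADPH. Sampled at 0, 30, 60 min, quenched in cold acetonitrile with internal standard, LC-MS/MS. t1/2 from ln % remaining slope; scaled with 20 mg protein/g liver, liver 87.5 (mouse) or 25.7 (human) g/kg.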

SMILES | CLint scaled at 1 µM [mL/min/kg]
Cc1cc(-c2ccc(CC(=O)Nc3ccc4c(c3)C(=O)c3ccccc3-4)cc2)ccn1 | 508
Cc1cc(-c2ccc(CC(=O)Nc3ccc4c(c3)[nH]c3ccccc34)cc2)ccn1 | 67

Tested on: not listed separately
Test: Thermodynamic solubility of the compound in FaSSIF at 4 mg/ml at pH 6.5 after overnight incubation by LC-MS/MS analysis
Assay type: physicochemical
Details: read-out: Therm_solubility
Method in brief: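 4 mg/mL suspension in FaSSIF (pH 6.5) shaken 1 h, then equilibrated overnight at room temperature; supernatant after centrifugation quantified by LC-MS/MS.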

SMILES | solubility thermodynamic [µg/mL]
Cc1cc(-c2ccc(CC(=O)Nc3ccc4c(c3)C(=O)c3ccccc3-4)cc2)ccn1 | < 1
Cc1cc(-c2ccc(CC(=O)Nc3ccc4c(c3)[nH]c3ccccc34)cc2)ccn1 | 2 (≈ 5.11 µM)

Tested on: Rattus norvegicus
Test: AUC (0 to 24 hrs) in Sprague-Dawley rat plasma at 2 mg/kg, iv by LC-MS/MS analysis
Assay type: ADME, organism-based
Design: dose 2 mg/kg, time < 24 hr, route intravenous
Details: in vivo
Method in brief: (§2)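 Male Sprague-Dawley rats (200-250 g), fasted 12 h before dosing, food returned ~4 h post-dose. Solution at 1 mg/mL in NMP/Tween80/PEG400/water (10/1/50/39) given by tail vein at 2 mL/kg or oral gavage at 10 mL/kg. Plasma from timed blood samples precipitated with cold acetonitrile plus internal standard, measured by LC-MS/MS; noncompartmental PK parameters.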

SMILES | AUC [ng·h/mL]
Cc1cc(-c2ccc(CC(=O)Nc3ccc4c(c3)[nH]c3ccccc34)cc2)ccn1 | 7442

Biological target: T1, Protein-serine O-palmitoleoyltransferase porcupine (Homo sapiens) (UniProt Q9H237)
T1 sequence (whole entry): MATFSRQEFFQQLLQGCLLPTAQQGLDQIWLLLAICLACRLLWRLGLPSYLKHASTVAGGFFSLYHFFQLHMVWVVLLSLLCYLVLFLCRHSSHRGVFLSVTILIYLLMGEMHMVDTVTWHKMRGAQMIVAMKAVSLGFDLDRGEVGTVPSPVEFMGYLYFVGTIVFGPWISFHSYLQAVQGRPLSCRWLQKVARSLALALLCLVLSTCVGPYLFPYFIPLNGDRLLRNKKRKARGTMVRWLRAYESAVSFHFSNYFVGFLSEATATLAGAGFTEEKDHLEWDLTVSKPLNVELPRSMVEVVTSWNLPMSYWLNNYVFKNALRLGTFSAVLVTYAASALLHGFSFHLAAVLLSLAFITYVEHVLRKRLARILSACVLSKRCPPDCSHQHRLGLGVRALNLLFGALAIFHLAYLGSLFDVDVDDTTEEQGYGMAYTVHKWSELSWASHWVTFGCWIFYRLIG
Test: Inhibition of porcupine (unknown origin) in HEK293T cells transfected with pLibin-WNT3A plasmid assessed as reduction in Wnt3A secretion into cell culture medium at 0.1 uM after 48 hrs by Western blot technique
Assay type: cell-based
Details: HEK-293T
Method in brief: (§3)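 HEK293T cells in 6-well plates at 60% confluence, transfected with 1 µg pLibin-WNT3A plasmid or vehicle and treated at the same time with 0.1 µM compound. After 48 h, culture supernatant and cell lysate (40-50 µg protein) separated by SDS-PAGE, blotted to PVDF and probed for Wnt3A.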

SMILES | inhibition
Cc1cc(-c2ccc(CC(=O)Nc3ccc4c(c3)C(=O)c3ccccc3-4)cc2)ccn1 | Active
Cc1cc(-c2ccc(CC(=O)Nc3ccc4c(c3)[nH]c3ccccc34)cc2)ccn1 | Active
Cc1cc(-c2ncc(CC(=O)Nc3ccc(-c4cnccn4)cn3)cc2C)ccn1 [WNT-974] | Active

Tested on: not listed separately
Test: Chemical stability in simulated gastric fluid assessed as compound remaining at 200 uM at 40 degC after 24 hrs by HPLC technique
Assay type: physicochemical
Details: read-out: Stability
Method in brief: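 Compound at 200 µM in simulated gastric fluid (3.8 mL conc. HCl diluted to 1000 mL water), held at 40°C for 24 h; percent remaining reported.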

SMILES | remaining at 24 h, 200 µM [%]
Cc1cc(-c2ccc(CC(=O)Nc3ccc4c(c3)C(=O)c3ccccc3-4)cc2)ccn1 | 99
Cc1cc(-c2ccc(CC(=O)Nc3ccc4c(c3)[nH]c3ccccc34)cc2)ccn1 | 100

Tested on: not listed separately
Test: Cytotoxicity against mouse NIH/3T3 cells by GRE-Luciferase reporter gene assay
Assay type: cell-based
Details: nih3t3
Method in brief: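 NIH3T3 cells carrying GRE-luciferase reporter stimulated with 10 nM SAG as Hh pathway agonist, used as counter-screen for nonspecific cytotoxicity.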

SMILES | Activity
Cc1cc(-c2ncc(CC(=O)Nc3ccc4c(c3)Cc3ccccc3-4)cc2C)ccn1 | Non-toxic
Cc1cc(-c2ncc(CC(=O)Nc3ccc4c(c3)oc3ccccc34)cc2C)ccn1 | Non-toxic
Cc1cc(-c2ncc(CC(=O)Nc3ccc4c(c3)C(F)(F)c3ccccc3-4)cc2C)ccn1 | Non-toxic
Cc1cc(-c2ccc(CC(=O)Nc3ccc4c(c3)C(=O)c3ccccc3-4)cc2)ccn1 | Non-toxic
O=C(Cc1ccc2c(c1)C(=O)c1ccccc1-2)Nc1ccc(-c2cnccn2)cn1 | Non-toxic
O=C(Cc1ccc2c(c1)C(=O)c1ccccc1-2)Nc1ccc(-c2cccnc2)cc1 | Non-toxic
Cc1cc(-c2ccc(CC(=O)Nc3ccc4c(c3)Cc3ccccc3-4)cc2)ccn1 | Non-toxic
Cc1cc(-c2ccc(CC(=O)Nc3ccc4c(c3)[nH]c3ccccc34)cc2)ccn1 | Non-toxic

Tested on: not listed separately
Test: AUC (0 to 24 hrs) in Sprague-Dawley rat plasma at 10 mg/kg, po by LC-MS/MS analysis
Assay type: ADME, organism-based
Design: dose 10 mg/kg, time < 24 hr, route oral
Details: not given
Method in brief: as §2

SMILES | AUC(0-t) at 24 h [ng·h/mL]
Cc1cc(-c2ccc(CC(=O)Nc3ccc4c(c3)[nH]c3ccccc34)cc2)ccn1 | 11300

Tested on: not listed separately
Test: Half life in Sprague-Dawley rat at 2 mg/kg, iv by LC-MS/MS analysis
Assay type: ADME, organism-based
Details: in vivo
Method in brief: as §2

SMILES | half-life [h]
Cc1cc(-c2ccc(CC(=O)Nc3ccc4c(c3)[nH]c3ccccc34)cc2)ccn1 | 2.5

Tested on: not listed separately
Test: Half life in mouse liver microsomes at 1 uM preincubated for 10 mins followed by NADPH addition measured for 30 to 60 mins by LC-MS/MS analysis
Assay type: ADME
Details: not given
Method in brief: as §1

SMILES | half-life at 1 µM [h]
Cc1cc(-c2ccc(CC(=O)Nc3ccc4c(c3)C(=O)c3ccccc3-4)cc2)ccn1 | 0.2
Cc1cc(-c2ccc(CC(=O)Nc3ccc4c(c3)[nH]c3ccccc34)cc2)ccn1 | 1.52

Tested on: not listed separately
Test: Half life in Sprague-Dawley rat at 10 mg/kg, po by LC-MS/MS analysis
Assay type: ADME, organism-based
Details: in vivo
Method in brief: as §2

SMILES | half-life [h]
Cc1cc(-c2ccc(CC(=O)Nc3ccc4c(c3)[nH]c3ccccc34)cc2)ccn1 | 3.1

Tested on: not listed separately
Test: Inhibition of Wnt signaling (unknown origin) expressed in mouse L Wnt3A cells co-cultured with HEK293 cells after 48 hrs by Super-top flash reporter gene assay
Assay type: cell-based
Details: Homo sapiens, HEK293, 48 h
Method in brief: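 Mouse L Wnt3A cells and HEK293 Super-Top Flash TCF-luciferase stable cells mixed 1:1, 12,000 cells/well, grown 24 h, then compound in DMSO diluted in DMEM added. After 48 h at 37°C, Bright-Glo luminescence read; IC50 from signal inhibition, geometric mean of at least two runs ± SEM; LGK974 standard in each run.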

SMILES | IC50 [nM]
Cc1cc(-c2ncc(CC(=O)Nc3ccc4c(c3)Cc3ccccc3-4)cc2C)ccn1 | 2.5
Cc1cc(-c2ncc(CC(=O)Nc3ccc4c(c3)oc3ccccc34)cc2C)ccn1 | 13
Cc1cc(-c2ncc(CC(=O)Nc3ccc4c(c3)C(F)(F)c3ccccc3-4)cc2C)ccn1 | 2.7
Cc1cc(-c2ccc(CC(=O)Nc3ccc4c(c3)C(=O)c3ccccc3-4)cc2)ccn1 | 0.45
O=C(Cc1ccc2c(c1)C(=O)c1ccccc1-2)Nc1ccc(-c2cnccn2)cn1 | > 1000
O=C(Cc1ccc2c(c1)C(=O)c1ccccc1-2)Nc1ccc(-c2cccnc2)cc1 | > 1000
Cc1cc(-c2ccc(CC(=O)Nc3ccc4c(c3)Cc3ccccc3-4)cc2)ccn1 | 1.4
Cc1cc(-c2ccc(CC(=O)Nc3ccc4c(c3)[nH]c3ccccc34)cc2)ccn1 | 2.3
Cc1cc(-c2ncc(CC(=O)Nc3ccc(-c4cnccn4)cn3)cc2C)ccn1 [WNT-974] | 0.9

Tested on: not listed separately
Test: Half life in human liver microsomes at 1 uM preincubated for 10 mins followed by NADPH addition measured for 30 to 60 mins by LC-MS/MS analysis
Assay type: ADME
Details: not given
Method in brief: as §1

SMILES | half-life at 1 µM [h]
Cc1cc(-c2ccc(CC(=O)Nc3ccc4c(c3)C(=O)c3ccccc3-4)cc2)ccn1 | 0.2
Cc1cc(-c2ccc(CC(=O)Nc3ccc4c(c3)[nH]c3ccccc34)cc2)ccn1 | 0.717

Tested on: not listed separately
Test: Tmax in Sprague-Dawley rat plasma at 10 mg/kg, po by LC-MS/MS analysis
Assay type: ADME, organism-based
Details: not given
Method in brief: as §2

SMILES | Tmax [h]
Cc1cc(-c2ccc(CC(=O)Nc3ccc4c(c3)[nH]c3ccccc34)cc2)ccn1 | 1

Tested on: not listed separately
Test: Stability in rat plasma assessed as compound remaining at 1 uM after 8 hrs by LC-MS/MS analysis
Assay type: ADME, cell-free
Details: read-out: Stability
Method in brief: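 Compound at 1 µM incubated in blank rat plasma for 8 h, deproteinized with acetonitrile plus internal standard, centrifuged, supernatant measured by LC-MS/MS; percent remaining.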

SMILES | remaining at 8 h, 1 µM [%]
Cc1cc(-c2ccc(CC(=O)Nc3ccc4c(c3)C(=O)c3ccccc3-4)cc2)ccn1 | 100
Cc1cc(-c2ccc(CC(=O)Nc3ccc4c(c3)[nH]c3ccccc34)cc2)ccn1 | 100

Tested on: not listed separately
Test: Cmax in Sprague-Dawley rat plasma at 2 mg/kg, iv by LC-MS/MS analysis
Assay type: ADME, organism-based
Design: dose 2 mg/kg, route intravenous
Details: not given
Method in brief: as §2

SMILES | Cmax [ng/mL]
Cc1cc(-c2ccc(CC(=O)Nc3ccc4c(c3)[nH]c3ccccc34)cc2)ccn1 | 1950

Tested on: not listed separately
Test: Intrinsic clearance in human liver microsomes at 1 uM preincubated for 10 mins followed by NADPH addition measured for 30 to 60 mins by LC-MS/MS analysis
Assay type: ADME
Details: read-out: CLH
Method in brief: as §1

SMILES | CLint scaled at 1 µM [mL/min/kg]
Cc1cc(-c2ccc(CC(=O)Nc3ccc4c(c3)C(=O)c3ccccc3-4)cc2)ccn1 | 149
Cc1cc(-c2ccc(CC(=O)Nc3ccc4c(c3)[nH]c3ccccc34)cc2)ccn1 | 41

Tested on: not listed separately
Test: Effect on Wnt3A level in HEK293T cells transfected with pLibin-WNT3A plasmid at 0.1 uM after 48 hrs by Western blot technique
Assay type: cell-based
Details: human, hek-293t
Method in brief: as §3

SMILES | Activity
Cc1cc(-c2ccc(CC(=O)Nc3ccc4c(c3)C(=O)c3ccccc3-4)cc2)ccn1 | Non-toxic
Cc1cc(-c2ccc(CC(=O)Nc3ccc4c(c3)[nH]c3ccccc34)cc2)ccn1 | Non-toxic
Cc1cc(-c2ncc(CC(=O)Nc3ccc(-c4cnccn4)cn3)cc2C)ccn1 [WNT-974] | Non-toxic

Tested on: not listed separately
Test: Cmax in Sprague-Dawley rat plasma at 10 mg/kg, po by LC-MS/MS analysis
Assay type: ADME, organism-based
Design: dose 10 mg/kg, route oral
Details: not given
Method in brief: as §2

SMILES | Cmax [ng/mL]
Cc1cc(-c2ccc(CC(=O)Nc3ccc4c(c3)[nH]c3ccccc34)cc2)ccn1 | 2880

Tested on: not listed separately
Test: Volume of distribution at steady state in Sprague-Dawley rat at 2 mg/kg, iv by LC-MS/MS analysis
Assay type: ADME, organism-based
Details: in vivo, read-out: Vdss
Method in brief: as §2

SMILES | Vd [L/kg]
Cc1cc(-c2ccc(CC(=O)Nc3ccc4c(c3)[nH]c3ccccc34)cc2)ccn1 | 2.7

Tested on: Wnt3A
Test: Potency index, ratio of LGK974 IC50 to compound IC50 for Wnt signaling (unknown origin) expressed in mouse L Wnt3A cells co-cultured with HEK293
Assay type: cell-based
Details: Homo sapiens

SMILES | Ratio IC50
Cc1cc(-c2ccc(CC(=O)Nc3ccc4c(c3)C(=O)c3ccccc3-4)cc2)ccn1 | 2

Tested on: not listed separately
Test: Oral bioavailability in Sprague-Dawley rat at 10 mg/kg by LC-MS/MS analysis
Assay type: ADME, organism-based
Details: in vivo
Method in brief: as §2

SMILES | bioavailability [%]
Cc1cc(-c2ccc(CC(=O)Nc3ccc4c(c3)[nH]c3ccccc34)cc2)ccn1 | 30
